Assays:
in vitro [1] = conditions: human, liver microsomes
in vitro [2] = conditions: CD-1, mouse, liver microsomes
[3] = Half life in human liver microsomes at 1 uM preincubated for 5 mins followed by NADPH addition measured up to 45 mins by LC-MS/MS analysis; type: ADME, microsome; conditions: 0.75 h
In short: (§1)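 Pooled liver microsomes (0.5 mg/mL; male CD-1 mouse, male Sprague Dawley rat, or mixed-gender human) with 1 μM compound in 100 mM potassium phosphate pH 7.4, 3 mM MgCl2, 37 °C with shaking. 5 min preincubation, then 1 mM NADPH. Aliquots at 0, 3, 7, 15, 25, 45 min quenched in cold CH3CN with carbamazepine internal standard, then LC/MS/MS. Triplicate; T1/2 = ln2/k from the slope of ln % remaining versus time.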

in vitro [4] = conditions: CD-1, mouse, liver microsomes; remark: listed apart in the source
[5] = Half life in CD-1 mouse liver microsomes at 1 uM preincubated for 5 mins followed by NADPH addition measured up to 45 mins by LC-MS/MS analysis; type: ADME, microsome; conditions: 0.75 h
In short: as §1

[6] = Lipophilicity, log P of the compound; type: physicochemical; conditions: octanol/water
in vitro [7] = conditions: human, liver microsomes; remark: listed apart in the source
[8] = Half life in Sprague-Dawley rat liver microsomes at 1 uM preincubated for 5 mins followed by NADPH addition measured up to 45 mins by LC-MS/MS analysis; type: ADME, microsome; conditions: 0.75 h
In short: as §1

[9] = target: Lanosterol 14-alpha demethylase (Candida albicans (strain SC5314 / ATCC MYA-2876) (Yeast), UniProt P10613); experiment: Inhibition of Candida albicans CYP51 assessed as reduction in [3-3H]lanosterol 14alpha-demethylation at 0.75 uM preincubated for 60 secs followed by NADPH addition measured after 60 mins by RP-HPLC analysis relative to control; conditions: 1 h
Sequence of Lanosterol 14-alpha demethylase (Candida albicans (strain SC5314 / ATCC MYA-2876) (Yeast), UniProt P10613) (P10613 whole entry): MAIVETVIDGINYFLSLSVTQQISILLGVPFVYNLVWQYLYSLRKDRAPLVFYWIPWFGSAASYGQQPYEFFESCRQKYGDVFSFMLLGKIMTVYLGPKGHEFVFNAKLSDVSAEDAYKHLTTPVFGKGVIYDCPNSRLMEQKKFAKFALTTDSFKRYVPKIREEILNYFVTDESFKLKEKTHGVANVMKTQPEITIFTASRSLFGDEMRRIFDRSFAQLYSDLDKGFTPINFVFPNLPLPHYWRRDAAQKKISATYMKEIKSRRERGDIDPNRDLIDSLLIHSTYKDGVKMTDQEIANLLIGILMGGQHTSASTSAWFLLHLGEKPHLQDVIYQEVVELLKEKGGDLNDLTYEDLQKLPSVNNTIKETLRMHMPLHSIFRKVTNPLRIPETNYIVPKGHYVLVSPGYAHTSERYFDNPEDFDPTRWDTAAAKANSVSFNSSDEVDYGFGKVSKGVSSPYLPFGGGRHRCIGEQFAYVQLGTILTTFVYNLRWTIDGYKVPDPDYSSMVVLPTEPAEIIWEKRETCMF
In short: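 C. albicans CYP51 expressed in E. coli and purified, 0.5 μM, with 1.0 μM rat NADPH-P450 reductase, dilauroylphosphatidylcholine and isocitrate dehydrogenase/isocitrate regeneration in 50 mM potassium phosphate pH 7.2, 10% glycerol, 0.1% Triton X-100. Substrate 25 μM final; inhibitor:enzyme:substrate 1.5:1:50. 37 °C, started with 100 μM NADPH. Sterols extracted with EtOAc, radio-HPLC. Triplicate, mean ± SD.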

in vitro [10] = conditions: Sprague-Dawley, rat, liver microsomes
[11] = target: Lanosterol 14-alpha demethylase (Aspergillus) (UniProt B8NUK6+Q9P8R0+G4WW85); experiment: Inhibition of Aspergillus fumigatus CYP51 assessed as reduction in [3-3H]eburicol 14alpha-demethylation at 0.75 uM preincubated for 60 secs followed by NADPH addition measured after 60 mins by RP-HPLC analysis relative to control
In short: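 E. coli-expressed, purified CYP51 (0.5 μM) with rat NADPH-P450 reductase (1.0 μM), 100 μM dilauroylphosphatidylcholine, isocitrate dehydrogenase/isocitrate NADPH regeneration, in 50 mM K phosphate pH 7.2 with 10% glycerol and 0.1% Triton X-100. [3-3H]eburicol 25 μM final, inhibitor 0.75 μM final (1.5:1:50 inhibitor:enzyme:substrate), 37 °C. Started with 100 μM NADPH, 60 min, EtOAc extraction, radio-HPLC. Percent inhibition, triplicate, mean ± SD.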

in vitro [12] = conditions: Sprague-Dawley, rat, liver microsomes; remark: listed apart in the source
[13] = target: T1, Lanosterol 14-alpha demethylase (Aspergillus, UniProt B8NUK6+G4WW85+Q9P8R0); experiment: Binding affinity to Aspergillus fumigatus CYP51 by spectral titration method; conditions: read-out: Kd(app)
T1 sequence (B8NUK6 whole entry): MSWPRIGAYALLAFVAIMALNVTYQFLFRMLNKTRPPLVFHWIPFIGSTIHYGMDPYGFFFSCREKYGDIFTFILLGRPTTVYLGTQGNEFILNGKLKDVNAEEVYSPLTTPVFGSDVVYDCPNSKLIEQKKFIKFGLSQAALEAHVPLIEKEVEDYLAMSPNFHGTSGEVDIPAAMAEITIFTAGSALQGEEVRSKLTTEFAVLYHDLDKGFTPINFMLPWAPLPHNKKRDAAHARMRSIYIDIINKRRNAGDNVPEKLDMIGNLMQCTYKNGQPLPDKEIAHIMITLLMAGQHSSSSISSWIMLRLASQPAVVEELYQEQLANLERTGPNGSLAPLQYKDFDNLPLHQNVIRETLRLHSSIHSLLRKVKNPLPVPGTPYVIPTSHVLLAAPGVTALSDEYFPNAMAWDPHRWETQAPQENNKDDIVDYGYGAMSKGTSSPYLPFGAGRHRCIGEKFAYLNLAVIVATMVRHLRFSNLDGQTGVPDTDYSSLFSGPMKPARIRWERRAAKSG
T1 sequence (Q9P8R0 whole entry): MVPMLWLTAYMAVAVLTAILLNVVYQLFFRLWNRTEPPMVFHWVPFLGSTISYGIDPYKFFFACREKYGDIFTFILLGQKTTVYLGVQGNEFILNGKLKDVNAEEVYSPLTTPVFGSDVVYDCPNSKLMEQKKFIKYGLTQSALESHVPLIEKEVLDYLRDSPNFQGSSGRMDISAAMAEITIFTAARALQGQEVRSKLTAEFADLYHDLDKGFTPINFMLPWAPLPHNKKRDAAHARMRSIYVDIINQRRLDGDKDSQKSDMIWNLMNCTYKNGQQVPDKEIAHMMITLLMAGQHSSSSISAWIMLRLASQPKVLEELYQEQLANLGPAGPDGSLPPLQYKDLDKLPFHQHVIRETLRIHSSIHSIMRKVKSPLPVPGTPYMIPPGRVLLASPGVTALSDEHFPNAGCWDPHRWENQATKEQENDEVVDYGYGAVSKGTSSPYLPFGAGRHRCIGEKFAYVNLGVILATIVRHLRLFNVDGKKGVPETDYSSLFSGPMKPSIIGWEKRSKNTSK
T1 sequence (G4WW85 whole entry): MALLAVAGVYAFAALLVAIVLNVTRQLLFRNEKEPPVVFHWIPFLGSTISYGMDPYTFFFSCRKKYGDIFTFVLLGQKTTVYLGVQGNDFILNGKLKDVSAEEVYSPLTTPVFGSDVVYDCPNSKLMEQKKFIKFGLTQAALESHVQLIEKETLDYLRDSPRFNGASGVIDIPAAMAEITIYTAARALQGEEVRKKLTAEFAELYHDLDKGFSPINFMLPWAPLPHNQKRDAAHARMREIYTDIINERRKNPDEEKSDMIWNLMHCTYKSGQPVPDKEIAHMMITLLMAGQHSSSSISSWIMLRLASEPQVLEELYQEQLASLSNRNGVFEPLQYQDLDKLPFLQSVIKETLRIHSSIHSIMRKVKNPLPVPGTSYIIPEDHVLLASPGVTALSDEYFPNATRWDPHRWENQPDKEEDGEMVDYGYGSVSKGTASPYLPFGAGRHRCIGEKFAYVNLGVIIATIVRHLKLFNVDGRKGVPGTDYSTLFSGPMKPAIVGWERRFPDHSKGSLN
In short: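 Purified CYP51 at 0.5 μM in 5 cm path cuvettes, titrated from 0.2 mM DMSO stocks over 0.1–0.8 μM ligand. Type II red shift of the Soret band (417 to 424 nm) followed as ΔA (Amax−Amin) in difference spectra. Kd obtained by fitting to the quadratic tight-binding equation using total ligand and enzyme concentrations.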

Row | SMILES | CLint scaled at 0.75 h, 1 µM (in vitro [1]) | CLhep predicted at 0.75 h, 1 µM (in vitro [2]) | t1/2 [3] | CLint scaled at 0.75 h, 1 µM (in vitro [4]) | t1/2 [5] | logP [6] | CLhep predicted at 0.75 h, 1 µM (in vitro [7]) | t1/2 [8] | inhibition at 0.75 µM [9] | CLint scaled at 0.75 h, 1 µM (in vitro [10]) | inhibition [11] | CLhep predicted at 0.75 h, 1 µM (in vitro [12]) | Kd [13]
1 | O=C(N[C@@H](Cn1ccnc1)c1ccc(Cl)cc1Cl)c1ccc(-c2nnc(-c3cc(-c4ccccn4)ccc3F)o2)cc1 | 10.2 mL/min/kg | 65 mL/min/kg | 2.05 h | 238 mL/min/kg | 0.383 h | 5.49 | 6.85 mL/min/kg | 0.95 h | 83% | 49.4 mL/min/kg | 24% | 29 mL/min/kg | 
2 | O=C(N[C@@H](Cn1ccnc1)c1ccc(Cl)cc1Cl)c1ccc(-c2nnc(-c3ccc(-c4ccccn4)cc3F)o2)cc1 | 15 mL/min/kg | 26 mL/min/kg | 1.38 h | 36.5 mL/min/kg | 2.48 h | 5.49 | 8.75 mL/min/kg | 0.9 h | 61% | 51.6 mL/min/kg | 26% | 29.7 mL/min/kg | 
3 | O=C(N[C@@H](Cn1ccnc1)c1ccc(Cl)cc1Cl)c1ccc(-c2nnc(-c3cc(F)cc(OCC(F)(F)F)c3)o2)cc1 | 11.3 mL/min/kg | 43.6 mL/min/kg | 1.85 h | 84.7 mL/min/kg | 1.08 h | 5.58 | 7.33 mL/min/kg | 0.933 h | 65% | 50.4 mL/min/kg | 51% | 29 mL/min/kg | 
4 | O=C(N[C@@H](Cn1ccnc1)c1ccc(Cl)cc1Cl)c1ccc(-c2nnc(-c3cccc(-c4ccccn4)c3)o2)cc1 | 13.1 mL/min/kg | 56 mL/min/kg | 1.58 h | 152 mL/min/kg | 0.6 h | 5.33 | 8.06 mL/min/kg | 0.683 h | 77% | 68 mL/min/kg | 34% | 35 mL/min/kg | 
5 | O=C(N[C@@H](Cn1ccnc1)c1ccc(Cl)cc1Cl)c1ccc(-c2nnc(-c3cccc(Br)c3)o2)cc1 | 9.47 mL/min/kg | 55 mL/min/kg | 2.2 h | 126 mL/min/kg | 0.717 h | 5.4 | 6.53 mL/min/kg | 1.77 h | 84% | 27 mL/min/kg | 41% | 19 mL/min/kg | 
6 | O=C(N[C@@H](Cn1ccnc1)c1ccc(Cl)cc1Cl)c1ccc(-c2nnc(-c3cccc(N4CCOCC4)c3)o2)cc1 |  |  |  |  |  | 4.45 |  |  | 58% |  | 15% |  | 
7 | CS(=O)(=O)c1ccc(-c2nnc(-c3ccc(C(=O)N[C@@H](Cn4ccnc4)c4ccc(Cl)cc4Cl)cc3)o2)cc1Cl | 9.31 mL/min/kg | 34.5 mL/min/kg | 2.23 h | 56 mL/min/kg | 1.62 h | 3.83 | 6.45 mL/min/kg | 0.45 h | 53% | 104 mL/min/kg | 32% | 42 mL/min/kg | 
8 | O=C(N[C@@H](Cn1ccnc1)c1ccc(Cl)cc1Cl)c1ccc(-c2nnc(-c3ccc(N4CCOCC4)cc3)o2)cc1 |  |  |  |  |  | 4.45 |  |  | 29% |  | 3% |  | 
9 | O=C(N[C@@H](Cn1ccnc1)c1ccc(Cl)cc1Cl)c1ccc(-c2nnc(-c3ccc(-c4ccccn4)cc3)o2)cc1 | 10.8 mL/min/kg | 46 mL/min/kg | 1.92 h | 95 mL/min/kg | 0.95 h | 5.33 | 7.15 mL/min/kg | 0.5 h | 66% | 94 mL/min/kg | 23% | 40 mL/min/kg | 
10 | O=C(N[C@@H](Cn1ccnc1)c1ccc(Cl)cc1Cl)c1ccc(-c2nnc(-c3ccc(Cl)c(Cl)c3)o2)cc1 | 11.4 mL/min/kg | 49 mL/min/kg | 1.83 h | 107 mL/min/kg | 0.85 h | 5.68 | 7.39 mL/min/kg | 0.667 h | 92% | 70 mL/min/kg | 55% | 35 mL/min/kg | 
11 | O=C(N[C@@H](Cn1ccnc1)c1ccc(Cl)cc1Cl)c1ccc(-c2nnc(-c3cc(F)cc(-c4ccccn4)c3)o2)cc1 | 96.6 mL/min/kg | 34 mL/min/kg | 0.217 h | 55 mL/min/kg | 1.65 h | 5.49 | 17.3 mL/min/kg | 1.3 h | 87% | 36 mL/min/kg | 80% | 24 mL/min/kg | 61 nM

Source: ChEMBL document CHEMBL4118269 (J Med Chem, 2018)
